Source: PubChem
UPR CHOP act – apoptotic UPR (CHOP) activation. CHO-CHOP luciferase reporter, luminescence; percent of tunicamycin response over DMSO baseline. activation, % at 10 µM. actives 0.34% (n = 330,000);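 active means at 10 µM dose, activation of 40% or more, normalized to positive control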
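Dosing – one dose, 10 µM in 0.5% DMSO · System – CHO-CHOP cells, stable luciferase reporter of PERK-eIF2a-CHOP signalling · Input – 500 cells/well · Control set – tunicamycin 10 µg/mL final as positive, DMSO-only wells as negative · Timing – 6 h compound treatment, 37 °C · Measure – % activation vs tunicamycin · Technique – luminescence read with Steady-Glo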
CHOP inh – blocks CHOP induction under ER stress | inhibition, % at 10 µM | CHO-K1 CHOP-promoter luciferase, tunicamycin-induced, 15-18 h | actives 3.8% (n = 220,000);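 active means compounds that reduced the stress-induced luciferase reporter signal by more than about 70% of percent inhibition, limit read from the data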
UCH37 inh – blocks the human deubiquitinase UCH37. Q9Y5K5. purified proteasome/UCH37, Ub-AMC cleavage fluorescence. inhibition, % (no concentration beside the values). actives 0.33% (n = 330,000). AID 588478;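 active means mean inhibition over replicate wells above about 20%, limit read from the data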
Target sequence (Q9Y5K5 whole entry, looked up): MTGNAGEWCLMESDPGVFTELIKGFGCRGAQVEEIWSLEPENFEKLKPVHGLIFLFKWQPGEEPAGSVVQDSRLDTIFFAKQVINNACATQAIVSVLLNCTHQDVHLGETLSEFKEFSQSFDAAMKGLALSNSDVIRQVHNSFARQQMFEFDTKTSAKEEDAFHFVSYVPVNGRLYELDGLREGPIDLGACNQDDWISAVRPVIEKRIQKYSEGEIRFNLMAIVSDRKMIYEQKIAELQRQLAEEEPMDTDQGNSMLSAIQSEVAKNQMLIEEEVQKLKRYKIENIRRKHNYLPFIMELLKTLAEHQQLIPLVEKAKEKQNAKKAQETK
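Schedule: 30 min plus 25 min, room temperature / Material: human UCH37 within purified proteasomes / Technique: AMC fluorescence intensity at 355/460 nm / Buffer or medium: pH 7.4 Tris-HCl (50 mM) with ovalbumin, ATP-MgCl2, DTT / Controls: wells without proteasome as full block, compound-free enzyme plus substrate as uninhibited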
Fh CTSL1 inh – blocks F. hepatica cathepsin L1 in PFM18AAP counter-screen | inhibition, % at 5.96 µM | AID 1906 | recombinant F. hepatica cathepsin L1, Z-Leu-Arg-MCA fluorescence | actives 0.49% (n = 300,000);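 active means inhibition above the mean of all tested compounds plus 3 SD, set per screening campaign, cut at about 17% in these data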
XBP1 UPR activ – adaptive UPR (XBP1) activation. CHO-XBP1 luciferase reporter, IRE1-XBP1 UPR activation, luminescence; percent of tunicamycin response, DMSO as zero. activation, % at 20 µM. actives 0.33% (n = 330,000). AID 463104;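 active means versus positive control, 20 µM dose yields 30% or more activation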
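Material: CHO cell line with stable XBP1 luciferase reporter; schedule: 16-18 h cell attachment at 37 °C, then 6 h compound exposure; signal: glow luminescence from Steady-Glo reagent; medium: serum-containing F12 medium, 10% FBS; benchmarks: tunicamycin 10 µg/mL and vehicle-only wells; read-out: percent activation relative to tunicamycin reference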
CHOP UPR conf – apoptotic UPR (CHOP) activation, confirmed. shares compounds with UPR CHOP act. CHO-CHOP cells, CHOP-luciferase reporter luminescence; percent of tunicamycin response, DMSO as zero. activation, % at 10 µM. actives 64% (n = 1,000). AID 463112; in the data active means activation above about 33%
UPR XBP1 confirm – confirmation of adaptive unfolded protein response (XBP1) activators; CHO-XBP1 IRE1-XBP1 luciferase reporter, luminescence; AID 485299; activation, % at 20 µM; shares compounds with XBP1 UPR activ; actives 63% (n = 1,000);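 active means reporter signal at least 30% of the positive control's activation in two or more of four replicate wells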
Hits are given with their value. Shown is part of a subset that was picked to be rich in hits.

How did O=C(Nc1nc(-c2cccs2)cs1)c1ccc(Cl)s1 do in these assays?
UPR CHOP act: inactive; CHOP inh: inactive; UCH37 inh: inactive; Fh CTSL1 inh: inactive; XBP1 UPR activ: inactive

Results for CCOC(=O)c1ccc(-c2ccc(/C=N/NC(=O)CN(c3cccc(C)c3)S(C)(=O)=O)o2)cc1 ?
UPR CHOP act: 54.7; CHOP inh: 79.0; Fh CTSL1 inh: inactive; XBP1 UPR activ: 115.2; CHOP UPR conf: 50.0; UPR XBP1 confirm: 48.2

Results for C/C(C=NNC(=O)CN1CCN(Cc2ccccc2)CC1)=C\c1ccco1 ?
UCH37 inh: inactive

How did Cc1ccc(CN=c2c([N+](=O)[O-])nn(-c3ccc(Cl)cc3)n2O)cc1 do in these assays?
UPR CHOP act: inactive; CHOP inh: inactive; UCH37 inh: inactive; Fh CTSL1 inh: inactive; XBP1 UPR activ: inactive

How did Cc1ccc(C(=O)Oc2ccc(C=NNC(N)=O)cc2)cc1 do in these assays?
UCH37 inh: inactive

How did CC(C)C(=O)NC(c1ccc(Cl)cc1Cl)c1ccc2cccnc2c1O (stereo unspecified) do in these assays?
UPR CHOP act: inactive; UCH37 inh: inactive; Fh CTSL1 inh: inactive; XBP1 UPR activ: inactive

How did CCCN1Cc2cccc(C(=O)Nc3ccc(-c4nc5ccccc5[nH]4)cc3)c2C1=O do in these assays?
UPR CHOP act: 41.9; CHOP inh: 75.3; UCH37 inh: inactive; Fh CTSL1 inh: inactive; XBP1 UPR activ: 38.3; CHOP UPR conf: 41.0; UPR XBP1 confirm: inactive

Results for CCOc1cc(/C=N/N=C(\N)c2nonc2N)cc(Br)c1OCc1cccc2ccccc12 ?
UPR CHOP act: 107; CHOP inh: 95; Fh CTSL1 inh: inactive; XBP1 UPR activ: 268; CHOP UPR conf: inactive; UPR XBP1 confirm: 211

What do the screens show for `COc1cccc2sc(N3CCN(c4nc5ccccc5s4)CC3)nc12`?
UPR CHOP act: 88; CHOP inh: 80; UCH37 inh: inactive; Fh CTSL1 inh: inactive; XBP1 UPR activ: 94; CHOP UPR conf: 42; UPR XBP1 confirm: 86

What do the screens show for `O=C(NCc1ccccc1Cl)c1cccc2c1C(=O)c1ccc(-c3ccc(OC(F)(F)F)cc3)cc1S2(=O)=O`?
UPR CHOP act: 127.9; UCH37 inh: inactive; XBP1 UPR activ: 164.0; CHOP UPR conf: 84.8; UPR XBP1 confirm: 114.8

Results for Cc1cc(NC(=O)CSc2nc(C3CC3)nc3sc4c(c23)CCC(C)C4)no1 (stereo unspecified) ?
UPR CHOP act: 51.4; UCH37 inh: inactive; Fh CTSL1 inh: inactive; XBP1 UPR activ: 65.3; CHOP UPR conf: inactive; UPR XBP1 confirm: inactive

What do the screens show for `O=C(Nc1nc(-c2ccc3ccccc3c2)cs1)c1ccc(N2C(=O)CCC2=O)cc1`?
UPR CHOP act: 76; CHOP inh: inactive; UCH37 inh: inactive; Fh CTSL1 inh: inactive; XBP1 UPR activ: 45; CHOP UPR conf: 56; UPR XBP1 confirm: 47

Results for Cc1ccc(C)c(N=Cc2c(O)c3ccccc3oc2=O)c1 ?
UPR CHOP act: 61; UCH37 inh: inactive; Fh CTSL1 inh: inactive; XBP1 UPR activ: 55; CHOP UPR conf: 49; UPR XBP1 confirm: 46

Results for Cc1ccc(NC(=O)COc2ccc(/C=C3/SC(=Nc4ccccc4)N(Cc4cccnc4)C3=O)cc2)cc1 ?
UPR CHOP act: 84.1; CHOP inh: inactive; UCH37 inh: inactive; Fh CTSL1 inh: inactive; XBP1 UPR activ: 63.1; CHOP UPR conf: 151.8; UPR XBP1 confirm: 59.9

What do the screens show for `CN1/C(=C\C(=O)COC(=O)c2ccc(O)c(O)c2)C(C)(C)c2ccccc21`?
UPR CHOP act: 96; CHOP inh: inactive; UCH37 inh: inactive; Fh CTSL1 inh: inactive; XBP1 UPR activ: 41; CHOP UPR conf: 81; UPR XBP1 confirm: 33

How did CCOc1ccccc1N=Cc1c(O)c2ccccc2oc1=O do in these assays?
UPR CHOP act: 162; UCH37 inh: inactive; Fh CTSL1 inh: inactive; XBP1 UPR activ: 179; CHOP UPR conf: 120; UPR XBP1 confirm: 125
